ChEMBL document CHEMBL4130549, “Synthesis and bioactivities study of new antibacterial peptide mimics: The dialkyl cationic amphiphiles” (Eur J Med Chem, 2018)
The source made the active and inactive calls. No cut-off for these calls is given here.

Columns and labels:
Enterococcus faecalis = experiment: Antibacterial activity against Enterococcus faecalis after 16 to 20 hrs by broth microdilution method; format: functional
Method in brief: (§1)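 Broth microdilution per CLSI in cation-adjusted Mueller-Hinton broth; 4-6 h cultures (~10⁸ CFU/mL) diluted to ~10⁶ CFU/mL and mixed 1:1 with twofold dilutions of water-dissolved compound (256 to 0.5 µg/mL). Incubated 16-20 h at 37 °C; MIC read visually. Each concentration run in duplicate, whole experiment repeated at least twice. MRSA, KPC and NDM-1 strains were clinical isolates.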

Staphylococcus aureus [1] = experiment: Antibacterial activity against methicillin-resistant Staphylococcus aureus after 16 to 20 hrs by broth microdilution method; format: functional
Method in brief: (§2)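 CLSI broth microdilution in cation-adjusted Mueller-Hinton broth. A 4-6 h culture was diluted to about 10⁶ CFU/mL and mixed 1:1 with twofold compound dilutions (256–0.5 µg/mL before mixing) prepared from aqueous stocks. Plates were incubated at 37 °C for 16-20 h. Each concentration was tested in duplicate, and the experiment was repeated at least twice.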

Enterobacteriaceae [2] = experiment: Antibacterial activity against NDM-1-producing Enterobacteriaceae after 16 to 20 hrs by broth microdilution method; format: functional; method in brief: as §1
Staphylococcus aureus [3] = experiment: Antibacterial activity against methicillin-resistant Staphylococcus aureus isolate M1 after 16 to 20 hrs by broth microdilution method; format: functional; method in brief: as §2
Staphylococcus aureus [4] = experiment: Antibacterial activity against methicillin-resistant Staphylococcus aureus isolate M3 after 16 to 20 hrs by broth microdilution method; format: functional; method in brief: as §2
Staphylococcus aureus [5] = experiment: Antibacterial activity against methicillin-resistant Staphylococcus aureus isolate M4 after 16 to 20 hrs by broth microdilution method; format: functional; method in brief: as §2
Staphylococcus aureus [6] = experiment: Antibacterial activity against methicillin-resistant Staphylococcus aureus isolate M5 after 16 to 20 hrs by broth microdilution method; format: functional; method in brief: as §2
Staphylococcus aureus [7] = experiment: Antibacterial activity against methicillin-resistant Staphylococcus aureus isolate M6 after 16 to 20 hrs by broth microdilution method; format: functional; method in brief: as §2
Staphylococcus aureus [8] = experiment: Antibacterial activity against methicillin-resistant Staphylococcus aureus isolate M7 after 16 to 20 hrs by broth microdilution method; format: functional; method in brief: as §2
Staphylococcus aureus [9] = experiment: Antibacterial activity against methicillin-resistant Staphylococcus aureus isolate M9 after 16 to 20 hrs by broth microdilution method; format: functional; method in brief: as §2
Staphylococcus aureus [10] = experiment: Antibacterial activity against methicillin-resistant Staphylococcus aureus isolate M10 after 16 to 20 hrs by broth microdilution method; format: functional; method in brief: as §2
Klebsiella pneumoniae [11] = experiment: Antibacterial activity against carbapenemase-producing Klebsiella pneumoniae isolate K1 after 16 to 20 hrs by broth microdilution method; format: functional; method in brief: as §1
Klebsiella pneumoniae [12] = experiment: Antibacterial activity against carbapenemase-producing Klebsiella pneumoniae isolate K3 after 16 to 20 hrs by broth microdilution method; format: functional; method in brief: as §1
Klebsiella pneumoniae [13] = experiment: Antibacterial activity against carbapenemase-producing Klebsiella pneumoniae isolate K4 after 16 to 20 hrs by broth microdilution method; format: functional; method in brief: as §1
Klebsiella pneumoniae [14] = experiment: Antibacterial activity against carbapenemase-producing Klebsiella pneumoniae isolate K5 after 16 to 20 hrs by broth microdilution method; format: functional; method in brief: as §1
Klebsiella pneumoniae [15] = experiment: Antibacterial activity against carbapenemase-producing Klebsiella pneumoniae isolate K6 after 16 to 20 hrs by broth microdilution method; format: functional; method in brief: as §1
Klebsiella pneumoniae [16] = experiment: Antibacterial activity against carbapenemase-producing Klebsiella pneumoniae isolate K7 after 16 to 20 hrs by broth microdilution method; format: functional; method in brief: as §1
Klebsiella pneumoniae [17] = experiment: Antibacterial activity against carbapenemase-producing Klebsiella pneumoniae isolate K8 after 16 to 20 hrs by broth microdilution method; format: functional; method in brief: as §1
Klebsiella pneumoniae [18] = experiment: Antibacterial activity against carbapenemase-producing Klebsiella pneumoniae isolate K9 after 16 to 20 hrs by broth microdilution method; format: functional; method in brief: as §1
Enterobacteriaceae [19] = experiment: Antibacterial activity against NDM-1-producing Enterobacteriaceae isolate N1 after 16 to 20 hrs by broth microdilution method; format: functional; method in brief: as §1
Enterobacteriaceae [20] = experiment: Antibacterial activity against NDM-1-producing Enterobacteriaceae isolate N2 after 16 to 20 hrs by broth microdilution method; format: functional; method in brief: as §1
Enterobacteriaceae [21] = experiment: Antibacterial activity against NDM-1-producing Enterobacteriaceae isolate N4 after 16 to 20 hrs by broth microdilution method; format: functional; method in brief: as §1
Enterobacteriaceae [22] = experiment: Antibacterial activity against NDM-1-producing Enterobacteriaceae isolate N5 after 16 to 20 hrs by broth microdilution method; format: functional; method in brief: as §1
Enterobacteriaceae [23] = experiment: Antibacterial activity against NDM-1-producing Enterobacteriaceae isolate N7 after 16 to 20 hrs by broth microdilution method; format: functional; method in brief: as §1
Enterobacteriaceae [24] = experiment: Antibacterial activity against NDM-1-producing Enterobacteriaceae isolate N8 after 16 to 20 hrs by broth microdilution method; format: functional; method in brief: as §1
Enterobacteriaceae [25] = experiment: Antibacterial activity against NDM-1-producing Enterobacteriaceae isolate N9 after 16 to 20 hrs by broth microdilution method; format: functional; method in brief: as §1
Enterobacteriaceae [26] = experiment: Antibacterial activity against NDM-1-producing Enterobacteriaceae isolate N10 after 16 to 20 hrs by broth microdilution method; format: functional; method in brief: as §1
Staphylococcus aureus [27] = experiment: Bactericidal activity against methicillin-resistant Staphylococcus aureus after 20 to 24 hrs by broth microdilution method; format: functional
Method in brief: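 For MBC, 20 µL from wells of the broth microdilution MIC plate showing little or no turbidity was plated on agar and incubated 20-24 h at 37 °C. MBC was the lowest concentration giving no colonies.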

Staphylococcus aureus [28] = experiment: Bactericidal activity against methicillin-resistant Staphylococcus aureus after 20 to 24 hrs in presence of 50% plasma by broth microdilution method; format: functional, organism-based
Method in brief: (§3)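 MRSA at 10⁵ CFU/mL in 50% Mueller-Hinton broth plus 50% sheep serum, plasma or defibrinated whole blood. Serum and plasma were separated by centrifugation at 3,500 rpm for 10 min. Aqueous compound dilutions (512–4 µg/mL before mixing) were combined 1:3 with the suspension and incubated 20-24 h at 37 °C. Wells were plated on Mueller-Hinton agar for a further 20-24 h; MBC was taken as no colonies.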

Staphylococcus aureus [29] = experiment: Bactericidal activity against methicillin-resistant Staphylococcus aureus after 20 to 24 hrs in presence of 50% blood by broth microdilution method; format: functional, organism-based; method in brief: as §3
Staphylococcus aureus [30] = experiment: Ratio of MBC for methicillin-resistant Staphylococcus aureus in presence of 50% serum to MBC for methicillin-resistant Staphylococcus aureus; format: functional; method in brief: as §3
Staphylococcus aureus [31] = experiment: Ratio of MBC for methicillin-resistant Staphylococcus aureus in presence of 50% plasma to MBC for methicillin-resistant Staphylococcus aureus; format: functional; method in brief: as §3
Staphylococcus aureus [32] = experiment: Induction of cytoplasmic membrane depolarization in Staphylococcus aureus ATCC 29213 at 20 ug/ml measured every 2 mins for 12 mins by diSC35 staining based fluorescence assay; format: functional, organism-based
Method in brief: (§4)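 Mid-log cells (4–6 h) pelleted, washed and resuspended (~10^8 CFU/mL) in PBS for S. aureus, or in 5 mM HEPES, 5 mM glucose and 100 mM KCl (1:1:1) for E. coli. Preloaded with diSC35 (10 µM, 50 µL), 30 min for S. aureus and 40 min plus EDTA (200 µM, 50 µL) for E. coli. Baseline read 8 min (ex 622/em 670 nm), then compound added to 20 µg/mL final and read every 2 min for 12 min. Water control.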

Escherichia coli = experiment: Induction of cytoplasmic membrane depolarization in Escherichia coli ATCC 25922 at 20 ug/ml measured every 2 mins for 12 mins by diSC35 staining based fluorescence assay; format: functional, organism-based; method in brief: as §4
Staphylococcus aureus [33] = experiment: Induction of inner membrane permeabilization in Staphylococcus aureus ATCC 29213 at 20 ug/ml measured every 2 mins for 12 mins by propidium iodide staining based fluorescence assay; format: functional, organism-based
Method in brief: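 Mid-log cells (~10^8 CFU/mL) pre-incubated with propidium iodide (10 µM, 50 µL), 30 min for S. aureus and 40 min for E. coli. Fluorescence (ex 535/em 617 nm) read for 8 min, then compound added to 20 µg/mL final and monitored every 2 min for 12 min. Water-treated control.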

CCCCCCCCN(CCCCCCCC)C(=O)[C@@H](N)CCCN=C(N)N.Cl.Cl.Cl
MIC (Enterococcus faecalis): 2 µg/mL | MIC (Staphylococcus aureus [1]): 0.5 µg/mL | MIC (Enterobacteriaceae [2]): 4 µg/mL | MIC (Staphylococcus aureus [3]): 1 µg/mL | MIC (Staphylococcus aureus [4]): 0.5 µg/mL | MIC (Staphylococcus aureus [5]): 1 µg/mL | MIC (Staphylococcus aureus [6]): 1 µg/mL | MIC (Staphylococcus aureus [7]): 0.5 µg/mL | MIC (Staphylococcus aureus [8]): 0.5 µg/mL | MIC (Staphylococcus aureus [9]): 1 µg/mL | MIC (Staphylococcus aureus [10]): 0.5 µg/mL | MIC (Klebsiella pneumoniae [11]): 8 µg/mL | MIC (Klebsiella pneumoniae [12]): 4 µg/mL | MIC (Klebsiella pneumoniae [13]): 4 µg/mL | MIC (Klebsiella pneumoniae [14]): 8 µg/mL | MIC (Klebsiella pneumoniae [15]): 8 µg/mL | MIC (Klebsiella pneumoniae [16]): 8 µg/mL | MIC (Klebsiella pneumoniae [17]): 4 µg/mL | MIC (Klebsiella pneumoniae [18]): 8 µg/mL | MIC (Enterobacteriaceae [19]): 8 µg/mL | MIC (Enterobacteriaceae [20]): 8 µg/mL | MIC (Enterobacteriaceae [21]): 8 µg/mL | MIC (Enterobacteriaceae [22]): 4 µg/mL | MIC (Enterobacteriaceae [23]): 4 µg/mL | MIC (Enterobacteriaceae [24]): 4 µg/mL | MIC (Enterobacteriaceae [25]): 8 µg/mL | MIC (Enterobacteriaceae [26]): 8 µg/mL | MBC (Staphylococcus aureus [27]): 4 to 8 µg/mL | Activity (Staphylococcus aureus [28]): Active | Activity (Staphylococcus aureus [29]): inactive | Ratio (Staphylococcus aureus [30]): 1 - 2 | Ratio (Staphylococcus aureus [31]): 2 - 4 | Activity (Staphylococcus aureus [32]): Active | Activity (Escherichia coli): Active | Activity (Staphylococcus aureus [33]): Active

CCCCCCCCCCN(CCCCCCCCCC)C(=O)[C@@H](N)CCCCN.Cl.Cl
MIC (Enterococcus faecalis): 2 µg/mL | MIC (Staphylococcus aureus [1]): 1 µg/mL | MIC (Enterobacteriaceae [2]): 4 µg/mL | MIC (Staphylococcus aureus [3]): 1 µg/mL | MIC (Staphylococcus aureus [4]): 2 µg/mL | MIC (Staphylococcus aureus [5]): 2 µg/mL | MIC (Staphylococcus aureus [6]): 2 µg/mL | MIC (Staphylococcus aureus [7]): 1 µg/mL | MIC (Staphylococcus aureus [8]): 1 µg/mL | MIC (Staphylococcus aureus [9]): 1 µg/mL | MIC (Staphylococcus aureus [10]): 1 µg/mL | MIC (Klebsiella pneumoniae [11]): 4 µg/mL | MIC (Klebsiella pneumoniae [12]): 4 µg/mL | MIC (Klebsiella pneumoniae [13]): 4 µg/mL | MIC (Klebsiella pneumoniae [14]): 4 µg/mL | MIC (Klebsiella pneumoniae [15]): 4 µg/mL | MIC (Klebsiella pneumoniae [16]): 4 µg/mL | MIC (Klebsiella pneumoniae [17]): 2 µg/mL | MIC (Klebsiella pneumoniae [18]): 4 µg/mL | MIC (Enterobacteriaceae [19]): 4 µg/mL | MIC (Enterobacteriaceae [20]): 4 µg/mL | MIC (Enterobacteriaceae [21]): 4 µg/mL | MIC (Enterobacteriaceae [22]): 4 µg/mL | MIC (Enterobacteriaceae [23]): 4 µg/mL | MIC (Enterobacteriaceae [24]): 4 µg/mL | MIC (Enterobacteriaceae [25]): 4 µg/mL | MIC (Enterobacteriaceae [26]): 4 µg/mL | MBC (Staphylococcus aureus [27]): 4 to 8 µg/mL | Activity (Staphylococcus aureus [28]): Active | Activity (Staphylococcus aureus [29]): inactive | Ratio (Staphylococcus aureus [30]): 1 - 2 | Ratio (Staphylococcus aureus [31]): 2 - 4 | Activity (Staphylococcus aureus [32]): Active | Activity (Escherichia coli): Active | Activity (Staphylococcus aureus [33]): Active
